Results on 3 compounds are retold here after ChEMBL document CHEMBL1126128, “Nonprostanoid prostacyclin mimetics. 3. Structural variations of the diphenyl heterocycle moiety” (J Med Chem, 1992).

Usually IC50 stands for the concentration needed to halve the response being measured. A high value points to weaker potency. In general, Inhibition refers to the drop in the measured response relative to a control, in per cent.

Common to all, as to assay type: functional
The nature of experiment [1]: Inhibition of ADP-induced aggregation of human blood platelets in plasma. The following applies: Homo sapiens, Plasma.
Experiment [2] in a line: Compound was tested for inhibition of ADP-induced aggregation of blood platelets in human platelet rich plasma at >82 uM concentration. The method, boiled down: (§1)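 Human platelet-rich plasma with aggregation triggered by ADP and followed by aggregometry. Each test acid was run at one stated upper concentration, and the read-out is percent inhibition of aggregation at that concentration. Each value is from a single experiment or is the mean of duplicate determinations.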

Experiment [3] can be described thus: Compound was tested for inhibition of ADP-induced aggregation of blood platelets in human platelet rich plasma at >84 uM concentration. A digest of the protocol: as §1
Experiment [4] can be described thus: Compound was tested for inhibition of ADP-induced aggregation of blood platelets in human platelet rich plasma at >32 uM concentration. A digest of the protocol: as §1

Regarding `O=C(O)COc1cccc(-n2cnc(-c3ccccc3)c2-c2ccccc2)c1`, the IC50 in experiment [1] was more than 82 µM. In addition, in experiment [2], the Inhibition is reported as 18%.
For `O=C(O)COc1ccc(-n2cnc(-c3ccccc3)c2-c2ccccc2)cc1`, in experiment [1], the IC50 is more than 84 µM. Moreover, in experiment [3], the Inhibition came out at 23%.
As to `O=C(O)CCCCOc1cccc(-n2cnc(-c3ccccc3)c2-c2ccccc2)c1`, the Inhibition in experiment [4] is on record as 23%. The compound also registered a half-maximal inhibitory concentration (IC50) in experiment [1] of more than 32 µM.
